Assay results of several laboratories.
Compare with care: the assays were run in different laboratories. pIC50: −log10 of the molar value.
Cell line: MCF7
Observed: cell growth or viability

Structure (SMILES)	assay	conditions	measurement	result
CC(=O)O[C@@]12CO[C@@H]1C[C@H](O)[C@@]1(C)C(=O)[C@H](O)C3=C(C)[C@@H](OC(=O)[C@H](O)[C@@H](NC(=O)OC(C)(C)C)c4ccccc4)C[C@@](O)([C@@H](OC(=O)c4ccccc4)[C@H]21)C3(C)C	MTT	48 h	pIC50	4.03
CC(=O)c1nc2ccccc2n1Cc1cn([C@@H]2OC[C@@H](O)[C@H](O)[C@H]2O)nn1	LDH	48 h	pIC50	5.68
COc1ccccc1-n1cc(CNC(=O)[C@@]2(C)[C@H](O)CC[C@@]3(C)[C@H]2CC[C@]2(C)[C@@H]3C(=O)C[C@@H]3[C@@H]4[C@@H](C)[C@H](C)CC[C@]4(C)CC[C@]32C)nn1	MTT	24 h	pIC50	4.13
O=C1CS/C(=N\c2cc(C(F)(F)F)ccc2-c2nnc(N3C(=O)CS/C3=N\c3ccc(Cl)cc3)s2)N1c1ccc(Cl)cc1	MTT	–	pIC50	4.28
CCOC(=O)C(=CNc1ccc(Oc2ccccc2)cc1)C(=O)OCC	MTT	–	pIC50	≤ 3.70
CCc1ccc(N=C2C(=O)N(Cc3ccccc3)c3ccccc32)cc1	MTT	48 h	pIC50	4.98
NS(=O)(=O)c1ccc(-n2nc(C(=O)NN3C(=O)c4ccccc4C3=O)cc2-c2ccccc2)cc1	fluorescence	48 h	pIC50	4.41
Cc1nc2ccc(-c3ccc(F)cc3)cc2c(O)c1C(=O)O	MTT	48 h	pIC50	≤ 4.00
COc1cccc2c1C(=O)c1c(O)c3c(c(O)c1C2=O)C[C@@](O)(C(=O)CO)C[C@@H]3O[C@H]1C[C@H](N)[C@H](O)[C@H](C)O1	MTT	48 h	pIC50	5.51
CC(C)c1cccc(C(C)C)c1N=C1C(=O)N(Cc2ccccc2)c2ccccc21	MTT	48 h	pIC50	4.90
O=[N+]([O-])c1cc(Br)c(O)c(C=NNc2ccccc2)c1	MTT	24 h	pIC50	5.19
Cc1cccc([N+](=O)[O-])c1N=C1SCC(=O)N1c1nnc(-c2ccc(C(F)(F)F)cc2N=C2SCC(=O)N2c2c(C)cccc2[N+](=O)[O-])s1	MTT	–	pIC50	4.27
Fc1ccc2c(-c3ncc(-c4ccccc4)o3)nn(Cc3ccccc3)c2c1	–	48 h	pIC50	4.15
COc1cccc2c1C(=O)c1c(O)c3c(c(O)c1C2=O)C[C@@](O)(C(=O)CO)C[C@@H]3O[C@H]1C[C@H](N)[C@H](O)[C@H](C)O1	MTT	24 h	pIC50	5.23
O=C1Nc2ccccc2C1=Nc1ccccc1I	MTT	48 h	pIC50	4.37
COc1ccc2c(-c3ncc(-c4ccccc4)o3)nn(Cc3ccccc3)c2c1	–	48 h	pIC50	4.06
C/C(=N\CCNCCNCC/N=C(\C)c1c(O)c2ccccc2oc1=O)c1c(O)c2ccccc2oc1=O	MTT	48 h	pIC50	5.12
CC(C)c1ccc(/C=C2\N=C(SCC(=O)O)N(c3ccccc3)C2=O)cc1	MTT	–	IC50	49.2 µg/mL
CN(C)C(=O)Nc1nc2c(Cl)cc(Cl)cc2c(=O)n1-c1ccccc1	MTT	48 h	pIC50	< 3.70
COc1ccc(N(Cc2nc(-c3ccc(F)cc3)cs2)C(=O)CCCCCC(=O)NO)cc1	MTT	72 h	pIC50	4.99
CNC(=S)N/N=C/c1cccc2cc3ccccc3nc12	MTT	48 h	pIC50	4.73
O=S(=O)([O-])c1ccc(O)c(C=NNC(=S)Nc2cccc3ccccc23)c1.[Na+]	MTT	48 h	IC50	> 800 µg/mL
CCC(C(=O)N1C(=O)C(=Nc2ccc(Cl)cc2Br)c2ccccc21)c1ccccc1 (centres unmarked)	MTT	48 h	pIC50	4.47
